Assay results as given in ChEMBL document CHEMBL1149264, “Discovery of novel phenolic antioxidants as inhibitors of vascular cell adhesion molecule-1 expression for use in chronic inflammatory diseases” (J Med Chem, 2004).
Blank lines part the entries; values can stand above or below the molecule they belong to. Activity calls are given as the source filed them. The calls are words filed in the database; no cut-off is given here.

Tests used:
[1] = Inhibition of TNF-alpha-stimulated VCAM1 expression in endothelial cells; format: functional, cell-based; settings: Homo sapiens, Endothelial cell
Syrian golden hamster [2] = test: Effect on LDL level in hypercholesterolemic golden Syrian hamster; format: functional, Mesocricetus auratus; parameters: unit not given here
Summary of the method: (§1)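 Male golden Syrian hamsters (110-120 g), housed singly, given compound mixed into powdered chow at 150 mg/kg/d for two weeks. After an overnight fast and ketamine/xylazine i.p. anesthesia, blood was taken by cardiac puncture or abdominal aorta. Plasma was fractionated by FPLC and lipoprotein cholesterol measured enzymatically. Dunnett's test against controls.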

Syrian golden hamster [3] = test: Effect on HDL level in hypercholesterolemic golden Syrian hamster; format: functional, Mesocricetus auratus; parameters: unit not given here; summary of the method: as §1
[4] = Inhibition of LPS-induced IL1-beta secretion in human PBMN cells by ELISA; format: functional, cell-based
Summary of the method: (§2)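 Fresh cryopreserved human PBMCs at 1 million cells/mL in lymphocyte growth media-3 were pretreated with compound for 1 h, then stimulated with LPS 1 μg/mL for a further 2 h with compound present. Secreted TNF-α, IL-6 and IL-1β in conditioned media measured by human ELISA, in duplicate (mean ± SD). Experiments repeated at least three times.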

Mus musculus [5] = test: Inhibition of mBSA-induced paw-swelling in DTH BALB/c mouse model at 50 mg/kg, sc; format: functional; settings: route subcutaneous
Summary of the method: (§3)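 Male BALB/c mice (20-25 g) sensitized on day 0 with intradermal abdominal mBSA (5 mg/mL)/Freund's complete adjuvant 1:1 emulsion. On day 7 challenged with mBSA in the right hind footpad, saline in the left. Compound given s.c. 24 h and 2 h before challenge; cyclosporin A 20 mg/kg as reference. Feet weighed 24 h post-challenge; swelling inhibition relative to vehicle group (100%). ANOVA with Fisher's PLSD.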

Mus musculus [6] = test: Inhibition of mBSA-induced paw-swelling in DTH BALB/c mouse model at 25 mg/kg, sc; format: functional; settings: route subcutaneous; summary of the method: as §3
[7] = Inhibition of LPS-induced TNFalpha secretion in human PBMN cells by ELISA; format: functional, cell-based; summary of the method: as §2
[8] = Inhibition of LPS-induced IL6 secretion in human PBMN cells by ELISA; format: functional, cell-based; summary of the method: as §2
[9] = molecular target: T1, Polyunsaturated fatty acid lipoxygenase ALOX15 (Homo sapiens, UniProt P16050); test: Inhibition of 15-lipoxygenase by LMB assay
T1 sequence (P16050 whole entry): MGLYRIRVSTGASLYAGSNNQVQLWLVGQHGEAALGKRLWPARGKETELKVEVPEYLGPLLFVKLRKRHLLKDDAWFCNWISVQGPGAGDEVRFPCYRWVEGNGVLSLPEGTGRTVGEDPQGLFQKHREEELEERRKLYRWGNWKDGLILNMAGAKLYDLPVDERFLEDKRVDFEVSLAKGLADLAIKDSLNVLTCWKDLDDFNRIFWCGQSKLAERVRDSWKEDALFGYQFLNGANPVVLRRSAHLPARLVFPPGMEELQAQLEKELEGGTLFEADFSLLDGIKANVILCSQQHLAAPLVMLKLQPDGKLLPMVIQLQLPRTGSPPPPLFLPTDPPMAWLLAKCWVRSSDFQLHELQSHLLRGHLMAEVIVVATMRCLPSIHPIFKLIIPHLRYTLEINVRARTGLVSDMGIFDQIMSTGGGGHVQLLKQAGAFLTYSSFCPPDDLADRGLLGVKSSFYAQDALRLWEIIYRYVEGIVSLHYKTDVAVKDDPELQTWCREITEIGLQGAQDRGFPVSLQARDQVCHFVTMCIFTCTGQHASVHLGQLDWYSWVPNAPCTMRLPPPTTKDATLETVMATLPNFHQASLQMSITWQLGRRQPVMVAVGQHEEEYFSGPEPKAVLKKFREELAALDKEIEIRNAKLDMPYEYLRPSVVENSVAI

Rattus norvegicus [10] = test: Inhibition of paw edema in collagen 2-sensitized orally dosed rat model; format: functional, organism-based
PBMN = test: Inhibition of LPS-induced IL1-beta secretion in human PBMN cells at 10 uM by ELISA; format: functional, cell-based; summary of the method: as §2
Rattus norvegicus [11] = species on record: Rattus norvegicus; test: Inhibition of artheriosclerosis in allograft recipient rat; format: functional, organism-based

Structure (SMILES): CC(C)(Sc1cc(C(C)(C)C)c(O)c(C(C)(C)C)c1)Sc1cc(C(C)(C)C)c(O)c(C(C)(C)C)c1 [PROBUCOL]
IC50 [4]: > 40 µM | IC50 [7]: > 40 µM | IC50 [8]: > 40000 nM

Structure (SMILES): C=CC(=O)OCCCCOc1c(C(C)(C)C)ccc(SC(C)(C)Sc2cc(C(C)(C)C)c(O)c(C(C)(C)C)c2)c1C(C)(C)C
IC50 [1]: 75 µM

Structure (SMILES): CC(C)(Sc1cc(C(C)(C)C)c(O)c(C(C)(C)C)c1)Sc1ccc(C(C)(C)C)c(OC/C(N)=N/O)c1C(C)(C)C
IC50 [1]: 26 µM

Structure (SMILES): CC(C)(Sc1cc(C(C)(C)C)c(O)c(C(C)(C)C)c1)Sc1ccc(C(C)(C)C)c(OCC(O)CO)c1C(C)(C)C (centres undefined)
IC50 [1]: 30 µM

Structure (SMILES): CCOCC(O)COc1c(C(C)(C)C)ccc(SC(C)(C)Sc2cc(C(C)(C)C)c(O)c(C(C)(C)C)c2)c1C(C)(C)C (centres undefined)
IC50 [1]: > 50 µM

Structure (SMILES): CC(C)(Sc1cc(C(C)(C)C)c(O)c(C(C)(C)C)c1)Sc1ccc(C(C)(C)C)c(OCC(=O)N[C@@H](CCC(=O)O)C(=O)O)c1C(C)(C)C
IC50 [1]: 75 µM

Structure (SMILES): CC(C)(Sc1cc(C(C)(C)C)c(OCC(=O)O)c(C(C)(C)C)c1)Sc1ccc(C(C)(C)C)c(OCC(=O)O)c1C(C)(C)C
IC50 [4]: > 10 µM | IC50 [1]: > 50 µM | IC50 [7]: > 10 µM | IC50 [8]: > 10000 nM | IC50 [9]: > 125 µM

Structure (SMILES): CC(=O)OCC(O)COc1c(C(C)(C)C)ccc(SC(C)(C)Sc2cc(C(C)(C)C)c(O)c(C(C)(C)C)c2)c1C(C)(C)C (centres undefined)
IC50 [1]: 41 µM

Structure (SMILES): CC(C)(Sc1cc(C(C)(C)C)c(O)c(C(C)(C)C)c1)Sc1ccc(C(C)(C)C)c(OCCCCC(=O)O)c1C(C)(C)C
IC50 [1]: 23 µM

Structure (SMILES): CC(=O)OC(CO)COc1c(C(C)(C)C)ccc(SC(C)(C)Sc2cc(C(C)(C)C)c(O)c(C(C)(C)C)c2)c1C(C)(C)C (centres undefined)
IC50 [1]: 33 µM

Structure (SMILES): CC(C)(Sc1cc(C(C)(C)C)c(O)c(C(C)(C)C)c1)Sc1ccc(C(C)(C)C)c(OCCCCO)c1C(C)(C)C
IC50 [1]: 125 µM

Structure (SMILES): CC(C)(Sc1cc(C(C)(C)C)c(O)c(C(C)(C)C)c1)Sc1ccc(C(C)(C)C)c(OC[C@@H](O)[C@@H](O)[C@@H](O)C(=O)O)c1C(C)(C)C
Activity (Syrian golden hamster [2]): 175 | Activity (Syrian golden hamster [3]): 173 | IC50 [1]: 35 µM

Structure (SMILES): CC(C)(Sc1cc(C(C)(C)C)c(O)c(C(C)(C)C)c1)Sc1ccc(C(C)(C)C)c(O/C=C/CO)c1C(C)(C)C
IC50 [1]: 55 µM

Structure (SMILES): CC(C)(Sc1cc(C(C)(C)C)c(O)c(C(C)(C)C)c1)Sc1ccc(C(C)(C)C)c(O/C=C/C(=O)O)c1C(C)(C)C
IC50 [1]: 30 µM

Structure (SMILES): CC(=O)O[C@@H]1O[C@H](COc2c(C(C)(C)C)ccc(SC(C)(C)Sc3cc(C(C)(C)C)c(O)c(C(C)(C)C)c3)c2C(C)(C)C)[C@@H](OC(C)=O)[C@H](OC(C)=O)[C@H]1OC(C)=O
IC50 [1]: > 50 µM

Continued, in another order:

IC50 [1]: 6 µM
Structure (SMILES): CC(C)(Sc1cc(C(C)(C)C)c(O)c(C(C)(C)C)c1)Sc1ccc(C(C)(C)C)c(OCC(=O)NCC(=O)O)c1C(C)(C)C

IC50 [1]: 13 µM
Structure (SMILES): CC(C)(Sc1cc(C(C)(C)C)c(O)c(C(C)(C)C)c1)Sc1ccc(C(C)(C)C)c(OC[C@@H](O)[C@@H](O)[C@@H](O)CO)c1C(C)(C)C
Activity (Syrian golden hamster [2]): 338 | Activity (Syrian golden hamster [3]): 119

IC50 [1]: 6 µM
Structure (SMILES): CC(C)(Sc1cc(C(C)(C)C)c(O)c(C(C)(C)C)c1)Sc1ccc(C(C)(C)C)c(OCC(=O)NCCC(=O)O)c1C(C)(C)C

IC50 [4]: 8 µM | IC50 [1]: 1 µM | IC50 [7]: 3.3 µM | IC50 [8]: 1200 nM
Structure (SMILES): CC(C)(Sc1cc(C(C)(C)C)c(O)c(C(C)(C)C)c1)Sc1ccc(C(C)(C)C)c(OC[C@@H](O)[C@H](O)CO)c1C(C)(C)C
inhibition in vivo at 50 mg/kg (Mus musculus [5]): 58% | inhibition in vivo at 25 mg/kg (Mus musculus [6]): 29%

IC50 [1]: 13 µM
Structure (SMILES): CC(C)(Sc1cc(C(C)(C)C)c(O)c(C(C)(C)C)c1)Sc1ccc(C(C)(C)C)c(OCC(CO)CO)c1C(C)(C)C

IC50 [1]: 16 µM
Structure (SMILES): CC(C)(Sc1cc(C(C)(C)C)c(O)c(C(C)(C)C)c1)Sc1ccc(C(C)(C)C)c(OCC(O)CNCC(=O)O)c1C(C)(C)C (centres undefined)
Activity (Syrian golden hamster [2]): 190 | Activity (Syrian golden hamster [3]): 146

IC50 [4]: 7.7 µM | IC50 [1]: 6 µM | IC50 [7]: 4 µM | IC50 [8]: 1700 nM
Structure (SMILES): CC(C)(Sc1cc(C(C)(C)C)c(O)c(C(C)(C)C)c1)Sc1ccc(C(C)(C)C)c(OC[C@H](O)[C@@H](O)CO)c1C(C)(C)C
inhibition in vivo at 50 mg/kg (Mus musculus [5]): 58% | inhibition in vivo at 25 mg/kg (Mus musculus [6]): 29%

IC50 [1]: 10 µM
Structure (SMILES): CC(C)(Sc1cc(C(C)(C)C)c(O)c(C(C)(C)C)c1)Sc1cc(C(C)(C)C)c(OCC(=O)O)c(C(C)(C)C)c1 [CAMOBUCOL]
Activity (Syrian golden hamster [2]): 18 | Activity (Syrian golden hamster [3]): 86 | Activity (Rattus norvegicus [10]): Dose-dependent effect

IC50 [1]: 6 µM
Structure (SMILES): CC(C)(Sc1cc(C(C)(C)C)c(O)c(C(C)(C)C)c1)Sc1ccc(C(C)(C)C)c(OCC(=O)NC(CO)CO)c1C(C)(C)C

IC50 [1]: 10 µM | IC50 [7]: 1.9 µM | IC50 [8]: 1600 nM | IC50 [9]: 10 µM
Structure (SMILES): CC(C)(Sc1cc(C(C)(C)C)c(O)c(C(C)(C)C)c1)Sc1ccc(C(C)(C)C)c(OC[C@H]2OC(O)[C@H](O)[C@@H](O)[C@@H]2O)c1C(C)(C)C (some centres undefined)
Activity (Syrian golden hamster [2]): 9 | inhibition in vivo at 50 mg/kg (Mus musculus [5]): 58% | Activity (Syrian golden hamster [3]): 63 | Activity (PBMN): Active | inhibition in vivo at 25 mg/kg (Mus musculus [6]): 29%

IC50 [4]: 2.2 µM | IC50 [1]: 15 µM | IC50 [7]: 1.8 µM | IC50 [8]: 1000 nM | IC50 [9]: 12 µM
Structure (SMILES): CC(C)(Sc1cc(C(C)(C)C)c(O)c(C(C)(C)C)c1)Sc1ccc(C(C)(C)C)c(OC[C@@H](O)[C@@H](O)[C@H](O)[C@@H](O)CO)c1C(C)(C)C
Activity (Syrian golden hamster [2]): 30 | inhibition in vivo at 50 mg/kg (Mus musculus [5]): 58% | Activity (Syrian golden hamster [3]): 94 | inhibition in vivo at 25 mg/kg (Mus musculus [6]): 29%

IC50 [1]: 7 µM
Structure (SMILES): CN(CC(=O)O)C(=O)COc1c(C(C)(C)C)ccc(SC(C)(C)Sc2cc(C(C)(C)C)c(O)c(C(C)(C)C)c2)c1C(C)(C)C

IC50 [1]: 8 µM
Structure (SMILES): CC(C)(Sc1cc(C(C)(C)C)c(O)c(C(C)(C)C)c1)Sc1ccc(C(C)(C)C)c(OC[C@H]2OC(O)[C@H](O)[C@@H]2O)c1C(C)(C)C (some centres undefined)

IC50 [1]: 6 µM
Structure (SMILES): CC(C)(Sc1cc(C(C)(C)C)c(O)c(C(C)(C)C)c1)Sc1cc(C(C)(C)C)c(OC(=O)CCC(=O)O)c(C(C)(C)C)c1 [SUCCINOBUCOL]

IC50 [1]: 13 µM
Structure (SMILES): CC(C)(Sc1cc(C(C)(C)C)c(O)c(C(C)(C)C)c1)Sc1ccc(C(C)(C)C)c(OC[C@H]2OC(=O)[C@H](O)[C@@H]2O)c1C(C)(C)C

IC50 [1]: 11 µM
Structure (SMILES): CC(C)(Sc1cc(C(C)(C)C)c(O)c(C(C)(C)C)c1)Sc1cc(C(C)(C)C)c(OCCCC(=O)O)c(C(C)(C)C)c1 [ELSIBUCOL]
Activity (Rattus norvegicus [11]): Active

IC50 [1]: 7 µM
Structure (SMILES): CC(C)(Sc1cc(C(C)(C)C)c(O)c(C(C)(C)C)c1)Sc1ccc(C(C)(C)C)c(OCCC(=O)O)c1C(C)(C)C
